RBBP9 inhibitor: inhibitors of human serine hydrolase RBBP9 | recombinant RBBP9, FP-Rh probe fluorescence polarization | actives 0.2% (n = 220,000) | AID 1515 | inhibition, % at 7.94 µM;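 active = inhibition above the campaign mean of all tested compounds plus 3 SD, cut at about 14% in these data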;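 note: plate controls were DMSO wells with RBBP9 for no effect and wells lacking RBBP9 protein for full effect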
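System: RBBP9 protein / Quantity: 2.5 µM RBBP9 dispensing solution, before mixing / Also added: Serine-hydrolase probe FP-Rh, 375 nM pre-mixing / Dosing: 7.94 µM single dose, 0.794% DMSO / Timing: enzyme-compound preincubation 30 min, then probe labeling 45 min, 25 °C / Signal: FP readout at 525/598 nm / Controls: DMSO-treated enzyme wells and wells lacking RBBP9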
SUMO HTRF inh: SUMOylation inhibition; inhibition, % at 35 µM; actives 0.36% (n = 290,000); AID 2006; HTRF SUMOylation assay, SAE1/SAE2 + UBC9, in vitro; in the data active = inhibition above about 50%, passing the limit was not always enough; inconclusive = no clear call, values can overlap the other calls
Target sequence (P63279 whole entry, looked up): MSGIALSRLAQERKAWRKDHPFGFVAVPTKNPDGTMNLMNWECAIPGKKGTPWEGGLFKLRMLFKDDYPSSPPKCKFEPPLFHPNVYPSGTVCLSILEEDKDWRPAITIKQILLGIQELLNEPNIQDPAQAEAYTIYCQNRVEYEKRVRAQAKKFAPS
Rin1 Abl inh: human Rin1-Abl interaction inhibition | P00519+Q13671 | TR-FRET Rin1/Abl binding, biochemical | inhibition, % at 7.35 µM | actives 0.4% (n = 360,000) | AID 588664; in the data active = inhibition above about 5%, passing the limit was not always enough
PREPL inh: inhibitors of human prolyl oligopeptidase-like enzyme PREPL; Q4J6C6; recombinant PREPL, fluorescence polarization activity-based probe; actives 0.68% (n = 320,000); inhibition, % at 5.96 µM; in the data active = inhibition above about 43%;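 note: 0% = enzyme with DMSO and 100% = wells lacking enzyme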
ALR H2O2 inh: blocks human ALR sulfhydryl oxidase activity; purified ALR, DTT oxidation, H2O2 HRP-luminol luminescence; inhibition, % (no concentration beside the values); actives 3.8% (n = 290,000);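 active = mean replicate inhibition above about 79%, with every replicate also reaching it, limit read from the data; inconclusive = only one of the two criteria met; inactive = mean below limit and not every replicate reaching it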
UBC13 polyUb: inhibitors of human UBC13 polyubiquitin chain formation | P61088 | TR-FRET | inhibition, % at 20 µM | actives 0.47% (n = 330,000) | AID 485273; in the data active = inhibition above about 45%, passing the limit was not always enough; inconclusive = no clear call, values can overlap the other calls
Target sequence (P61088 whole entry, looked up): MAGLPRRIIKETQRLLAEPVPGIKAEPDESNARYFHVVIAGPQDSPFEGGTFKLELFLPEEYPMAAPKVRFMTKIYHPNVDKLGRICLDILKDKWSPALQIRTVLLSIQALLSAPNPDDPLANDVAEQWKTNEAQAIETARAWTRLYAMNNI
Starred values were filed as active, the others as inactive; ? = inconclusive; / = no result given. Hits are enriched below; roughly 4.3% of the tested compounds scored in any of these assays.

SMILES	RBBP9 inhibitor	SUMO HTRF inh	Rin1 Abl inh	PREPL inh	ALR H2O2 inh	UBC13 polyUb
Cc1cc2nc(-c3ccc(SCC(=O)N4CCN(C(=O)c5ccco5)CC4)nc3)[nH]c2cc1C	-6	0	-1	6	99*	3
CC(=O)c1ccc(OCC(O)CN2CCN(CC(O)COc3ccc(C(C)=O)cc3)CC2)cc1 (centres undefined)	-4	0	-2	-12	-9	5
COc1cc2c(cc1CN1CCN(C(=O)c3cc(OC)c(OC)c(OC)c3)CC1)OCO2	/	2	1	-1	-14	1
CCN(CC(=O)NCc1cccs1)C(=O)c1cccc(S(=O)(=O)N(CC)c2ccccc2)c1	/	/	5	/	/	/
CCN(CC)CCn1c2c(c(SCC(=O)Nc3nc(C)cs3)nc1=O)CCC2	/	/	3	-5	99*	-5
CC1CCCN(c2nc(N(C)c3ccccc3)nc(N)c2[N+](=O)[O-])C1 (centres undefined)	-1	-8	-4	9	-5	4
CCCC(=O)C1=C(c2ccccc2)C(C#N)(C#N)C(C#N)=C1N	0	33	-1	18	99*	-1
COc1ccc(CCNC(=O)CS(=O)Cc2nc(-c3ccc(C)cc3)oc2C)cc1OC (centres undefined)	/	12	0	-1	99*	-6
Cc1ccc(NC(=O)CC2SC(=O)N(c3ccccc3)C2=O)cc1 (centres undefined)	-3	12	4	17	98*	12
COC(=O)CSc1nc(COc2ccccc2)nc2ccccc12	/	-1	1	-16	/	14
Cc1[nH]n(-c2ccccc2)c(=O)c1N=Nc1cccc([N+](=O)[O-])c1	/	-2	-3	-2	1	-20
COc1cccc(C(=O)NCc2n[nH]c(=S)n2-c2cccc(C)c2)c1	-2	-8	0	4	18	2
Nc1c(C(=O)CSc2nnc(Cc3ccccc3)o2)c(=O)[nH]c(=O)n1C1CC1	/	/	3	1	-2	-9
CN1C(=O)/C(=C/c2cn(CC(=O)NCc3ccco3)c3ccccc23)NC1=S	-6	9	/	6	97*	-11
CCN(CC)c1ccc(/C=N/NC(=O)OC)c(O)c1	-8	14	-2	1	98*	-8
Cc1ccc(CNc2cc(C(=O)O)ccc2C)s1	/	9	-2	-10	/	-3
CCOc1cc(/C=N/Nc2nc(=O)[nH]nc2C)ccc1O	4	2	1	-48	99*	-8
COc1ccc(-c2cc3ccccc3n2CC(O)CN2CCN(CCO)CC2)cc1 (centres undefined)	-7	3	-2	28	96*	13
NNC(=O)c1csc(-c2ccc(C(F)(F)F)cc2Cl)n1	-6	8	1	-8	93*	4
COc1ccc(NC2CCCN(C(=O)CCC(=O)c3ccc(F)cc3)C2)cc1 (centres undefined)	/	10	-6	20	99*	-4
CCOC(=O)N1CCN(Cc2nc3cc(NC(=O)CC(C)C)ccc3n2CC)CC1	/	-21	4	-11	-24	-4
COC(=O)c1cccc(NC(=O)CSc2nc(=O)cc(N)n2-c2ccccc2)c1	-2	10	-1	-4	98*	8
CCOC(=O)CSc1nc2ccc(Nc3nc(N4CCOCC4)nc(N4CCOCC4)n3)cc2s1	-7	-1	-3	3	99*	-5
O=C(O)c1cc(S(=O)(=O)N2CCN(C(=O)c3ccco3)CC2)c(Cl)cc1Cl	/	6	0	-3	-5	3
NC(=O)c1cnc(Cc2c[nH]c3ccccc23)c(I)c1	/	/	-6	/	/	/
SMILES	RBBP9 inhibitor	SUMO HTRF inh	Rin1 Abl inh	PREPL inh	ALR H2O2 inh	UBC13 polyUb
COc1ccc(NC(=O)CSc2nc3[nH]c(=O)[nH]c(=O)c3s2)cc1OC	/	-4	2	0	99*	-1
COc1cccc(CN2CCNC(=O)C2CC(=O)N(C)C2CCOCC2)c1OC (centres undefined)	/	3	1	-5	-30	-6
O=C(NNC(=S)Nc1ccccc1Cl)c1ccccc1	/	-4	4	9	?	-1
COc1ccc(N2CCN(C(=O)CN(Cc3ccccc3)S(C)(=O)=O)CC2)cc1	5	-2	-2	11	86*	-2
CC(C)c1ccc(Oc2cccc(C(=O)/C(C#N)=C/N(C)C)c2)cc1	-12	23	-2	-8	98*	-1
CCCOc1cccc(C2C(C(=O)c3ccc(C)o3)=C(O)C(=O)N2c2nc(C)c(C(C)=O)s2)c1 (centres undefined)	/	11	-4	2	97*	-7
CCc1cc(-c2nnn(CCC3COCCO3)c2C(C)(C)O)ccc1-c1cn(CCc2c[nH]c3ccccc23)nn1 (centres undefined)	/	/	-1	/	/	/

High-throughput results deposited in PubChem by several laboratories.
